ChEMBL document CHEMBL3396998, “Synthesis and antitubercular evaluation of 4-carbonyl piperazine substituted 1,3-benzothiazin-4-one derivatives” (Bioorg Med Chem Lett, 2015)
In brackets after ≈: the same amount, converted by molar mass.

Assays:
[1] = Cytotoxicity against African green monkey Vero cells after 72 hrs by MTT assay; format: cell-based; settings: chlorocebus sabaeus
How it was run: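 Vero cells were exposed to each compound over a broad concentration range. Viability was read by MTT, and cytotoxicity was reported as IC50.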

[2] = Aqueous solubility of the compound by HPLC method; format: physicochemical; settings: water
[3] = test system: Mycobacterium tuberculosis; experiment: Antitubercular activity against Mycobacterium tuberculosis H37Ra ATCC 25177 by MABA method; format: functional
[4] = Ratio of aqueous solubility of PBTZ169 to aqueous solubility of the compound by HPLC method; format: physicochemical; settings: buffer
[5] = Ratio of aqueous solubility of BTZ038 to aqueous solubility of the compound by HPLC method; format: physicochemical; settings: buffer

Compound | CC50 at 72 h [1] [µM] | solubility [2] [µg/mL] | MIC90 [3] [µM] | Ratio [4] | Ratio [5]
O=C(c1ccc([N+](=O)[O-])cc1)N1CCN(c2nc(=O)c3cc(C(F)(F)F)cc([N+](=O)[O-])c3s2)CC1 | > 125 | 1.67 (≈ 3.28 µM) | 0.063 (≈ 0.0321 µg/mL) |  | 
O=C(c1ccccc1[N+](=O)[O-])N1CCN(c2nc(=O)c3cc(C(F)(F)F)cc([N+](=O)[O-])c3s2)CC1 | > 125 | 2.15 (≈ 4.22 µM) | 0.13 (≈ 0.0662 µg/mL) |  | 
O=C(c1ccc(C(F)(F)F)cc1)N1CCN(c2nc(=O)c3cc(C(F)(F)F)cc([N+](=O)[O-])c3s2)CC1 | > 125 | 7.53 (≈ 14.1 µM) | 0.031 (≈ 0.0165 µg/mL) |  | 
COc1ccc(CC(=O)N2CCN(c3nc(=O)c4cc(C(F)(F)F)cc([N+](=O)[O-])c4s3)CC2)cc1 | > 125 | 2.72 (≈ 5.35 µM) | 0.13 (≈ 0.0661 µg/mL) |  | 
COc1ccccc1C(=O)N1CCN(c2nc(=O)c3cc(C(F)(F)F)cc([N+](=O)[O-])c3s2)CC1 | > 125 | 13.6 (≈ 27.4 µM) | 0.063 (≈ 0.0312 µg/mL) |  | 
COc1cccc(C(=O)N2CCN(c3nc(=O)c4cc(C(F)(F)F)cc([N+](=O)[O-])c4s3)CC2)c1 | > 125 | 0.91 (≈ 1.84 µM) | 0.031 (≈ 0.0153 µg/mL) |  | 
COc1ccc(C(=O)N2CCN(c3nc(=O)c4cc(C(F)(F)F)cc([N+](=O)[O-])c4s3)CC2)cc1 | > 125 | 0.22 (≈ 0.445 µM) | 0.13 (≈ 0.0643 µg/mL) |  | 
Cc1ccc(C(=O)N2CCN(c3nc(=O)c4cc(C(F)(F)F)cc([N+](=O)[O-])c4s3)CC2)cc1 | > 125 | 6.7 (≈ 14 µM) | 0.031 (≈ 0.0148 µg/mL) |  | 
CCc1ccc(C(=O)N2CCN(c3nc(=O)c4cc(C(F)(F)F)cc([N+](=O)[O-])c4s3)CC2)cc1 | > 125 | < 0.1 | 0.031 (≈ 0.0153 µg/mL) |  | 
CC(C)(C)c1ccc(C(=O)N2CCN(c3nc(=O)c4cc(C(F)(F)F)cc([N+](=O)[O-])c4s3)CC2)cc1 | > 125 | 1.25 (≈ 2.4 µM) | 0.016 (≈ 0.00833 µg/mL) |  | 
O=C(c1ccccc1F)N1CCN(c2nc(=O)c3cc(C(F)(F)F)cc([N+](=O)[O-])c3s2)CC1 | > 125 | 3.1 (≈ 6.43 µM) | 0.008 (≈ 0.00386 µg/mL) |  | 
O=C(c1cccc(F)c1)N1CCN(c2nc(=O)c3cc(C(F)(F)F)cc([N+](=O)[O-])c3s2)CC1 | > 125 | 0.2 (≈ 0.415 µM) | 0.016 (≈ 0.00772 µg/mL) |  | 
O=C(c1ccc(F)cc1)N1CCN(c2nc(=O)c3cc(C(F)(F)F)cc([N+](=O)[O-])c3s2)CC1 | > 125 | 1.69 (≈ 3.5 µM) | 0.031 (≈ 0.015 µg/mL) |  | 
O=C(c1ccccc1Cl)N1CCN(c2nc(=O)c3cc(C(F)(F)F)cc([N+](=O)[O-])c3s2)CC1 | > 125 | 8.18 (≈ 16.4 µM) | 0.016 (≈ 0.00798 µg/mL) |  | 
O=C(c1ccc(Cl)cc1)N1CCN(c2nc(=O)c3cc(C(F)(F)F)cc([N+](=O)[O-])c3s2)CC1 | > 125 | 5.19 (≈ 10.4 µM) | 0.016 (≈ 0.00798 µg/mL) |  | 
O=C(C1CC1)N1CCN(c2nc(=O)c3cc(C(F)(F)F)cc([N+](=O)[O-])c3s2)CC1 | > 125 | 52.9 (≈ 123 µM) | 0.13 (≈ 0.0557 µg/mL) |  | 

Compound | CC50 at 72 h [1] [µM] | solubility [2] [µg/mL] | MIC90 [3] [µM] | Ratio [4] | Ratio [5]
O=C(C1CCC1)N1CCN(c2nc(=O)c3cc(C(F)(F)F)cc([N+](=O)[O-])c3s2)CC1 | > 125 | 39.3 (≈ 88.8 µM) | 0.031 (≈ 0.0137 µg/mL) |  | 
O=C(C1CCCC1)N1CCN(c2nc(=O)c3cc(C(F)(F)F)cc([N+](=O)[O-])c3s2)CC1 | 120 | 5.34 (≈ 11.7 µM) | 0.016 (≈ 0.0073 µg/mL) |  | 
O=C(C1CCCCC1)N1CCN(c2nc(=O)c3cc(C(F)(F)F)cc([N+](=O)[O-])c3s2)CC1 | 88.7 | 3.24 (≈ 6.89 µM) | 0.031 (≈ 0.0146 µg/mL) |  | 
O=C(CC1CCCCC1)N1CCN(c2nc(=O)c3cc(C(F)(F)F)cc([N+](=O)[O-])c3s2)CC1 | > 125 | 0.12 (≈ 0.248 µM) | 0.016 (≈ 0.00775 µg/mL) |  | 
CC(C)(C)C1CCC(C(=O)N2CCN(c3nc(=O)c4cc(C(F)(F)F)cc([N+](=O)[O-])c4s3)CC2)CC1 (stereo not drawn) | > 125 | < 0.1 | 0.004 (≈ 0.00211 µg/mL) |  | 
O=C(N1CCN(c2nc(=O)c3cc(C(F)(F)F)cc([N+](=O)[O-])c3s2)CC1)C12CC3CC(CC(C3)C1)C2 | > 125 | 2.95 (≈ 5.65 µM) | 0.031 (≈ 0.0162 µg/mL) |  | 
CC(=O)N1CCN(c2nc(=O)c3cc(C(F)(F)F)cc([N+](=O)[O-])c3s2)CC1 | > 125 | 83.9 (≈ 208 µM) | > 0.13 |  | 
CCC(=O)N1CCN(c2nc(=O)c3cc(C(F)(F)F)cc([N+](=O)[O-])c3s2)CC1 | > 125 | 3.29 (≈ 7.9 µM) | 0.016 (≈ 0.00666 µg/mL) |  | 
CCCC(=O)N1CCN(c2nc(=O)c3cc(C(F)(F)F)cc([N+](=O)[O-])c3s2)CC1 | > 125 | 2.46 (≈ 5.72 µM) | 0.13 (≈ 0.056 µg/mL) |  | 
CCCCC(=O)N1CCN(c2nc(=O)c3cc(C(F)(F)F)cc([N+](=O)[O-])c3s2)CC1 | > 125 | 42.5 (≈ 95.6 µM) | 0.031 (≈ 0.0138 µg/mL) |  | 
CSCC(=O)N1CCN(c2nc(=O)c3cc(C(F)(F)F)cc([N+](=O)[O-])c3s2)CC1 | > 125 | 15.2 (≈ 33.8 µM) | 0.13 (≈ 0.0583 µg/mL) |  | 
CC(C)(C)C(=O)N1CCN(c2nc(=O)c3cc(C(F)(F)F)cc([N+](=O)[O-])c3s2)CC1 | > 125 | 5.87 (≈ 13.2 µM) | 0.031 (≈ 0.0138 µg/mL) |  | 
CC(C)CC(=O)N1CCN(c2nc(=O)c3cc(C(F)(F)F)cc([N+](=O)[O-])c3s2)CC1 | > 125 | 66.3 (≈ 149 µM) | 0.031 (≈ 0.0138 µg/mL) |  | 
CCC(C)C(=O)N1CCN(c2nc(=O)c3cc(C(F)(F)F)cc([N+](=O)[O-])c3s2)CC1 (stereo not drawn) | > 125 | 104 (≈ 234 µM) | 0.008 (≈ 0.00356 µg/mL) | 10 | 100
CC1COC2(CCN(c3nc(=O)c4cc(C(F)(F)F)cc([N+](=O)[O-])c4s3)CC2)O1 (racemic) | > 125 | 0.94 (≈ 2.18 µM) | 0.004 (≈ 0.00173 µg/mL) |  | 
O=c1nc(N2CCN(CC3CCCCC3)CC2)sc2c([N+](=O)[O-])cc(C(F)(F)F)cc12 [MACOZINONE] | > 125 | 9.07 (≈ 19.9 µM) | < 0.004 |  | 
